Assay results from ChEMBL document CHEMBL1147681, “Identification of a terphenyl derivative that blocks the cell cycle in the G0-G1 phase and induces differentiation in leukemia cells” (J Med Chem, 2006).
Active and inactive are the calls of the source. No cut-off for these calls is given here.

Columns and labels:
HL-60 [1] = test: Antiproliferative activity against human HL60 cell line; assay type: functional, cell-based
Summary of the method: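 Cell growth inhibition measured by counting cells with an automatic cell counter in sensitive HL60, MDR HL60R and Bcr-Abl-expressing K562 cells. IC50 is the concentration inhibiting 50% of cell growth.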

HL-60 [2] = test: Proapoptotic activity against human HL60 cell line; assay type: functional, cell-based
Summary of the method: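 Apoptosis assessed by morphological assay and annexin V test. AC50 is the concentration inducing apoptosis in 50% of cells.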

HL-60 [3] = test: Cell cycle arrest in human HL60 cells by accumulation at S phase at 30 uM; assay type: functional, cell-based
Summary of the method: (§1)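 HL60 cells were stained with propidium iodide and analysed by flow cytometry for sub-G0-G1, G0-G1, S and G2-M peaks against untreated control. Exposures were 50 µM for 8 h or 24 h, 10 µM for 96 h, and 20 or 30 µM for 24 h.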

HL-60 [4] = test: Cell cycle arrest in human HL60 cells by accumulation at G2/M phase at 10 uM; assay type: functional, cell-based
Summary of the method: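 HL60 cells exposed for 24 h at 10 µM, stained with propidium iodide, and analysed by flow cytometry for DNA content. Sub-G0-G1 (apoptotic), G0-G1, S and G2-M peaks compared with untreated HL60 cells.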

HL-60 [5] = test: Induction of differentiation of human HL60 cells at 10 uM measured as expression of granulocytic marker CD11b after 4 days; assay type: functional
Summary of the method: (§2)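 HL60 cells exposed to 10 µM compound; CD14 (monocytic), CD11b and CD11c (granulocytic) surface expression measured by flow cytometry, as percentage of positive cells versus untreated control. Read-out given as 72 h in text, 4 days in table.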

HL-60 [6] = test: Induction of differentiation of human HL60 cells at 10 uM measured as expression of granulocytic marker CD11c after 4 days; assay type: functional; summary of the method: as §2
HL-60 [7] = test: Cell cycle arrest in human HL60 cells by accumulation at G0/G1 phase at 50 uM after 8 hrs; assay type: functional, cell-based; summary of the method: as §1
HL-60 [8] = test: Cell cycle arrest in human HL60 cells by accumulation at G0/G1 phase at 10 uM after 96 hrs; assay type: functional, cell-based; summary of the method: as §1
HL-60 [9] = test: Induction of differentiation of human HL60 cells at 10 uM measured as expression of monocytic marker CD14 after 4 days; assay type: functional; summary of the method: as §2
HL-60 [10] = test: Cell cycle arrest in human HL60 cells by accumulation at G2/M phase at 20 uM; assay type: functional, cell-based; summary of the method: as §1

Row | SMILES | IC50 (HL-60 [1]) [µM] | AC50 (HL-60 [2]) [µM] | also measured
1 | Oc1cc(O)cc(-c2ccc3cc(O)ccc3c2)c1 | 28 | 48 | 
2 | COc1cc(/C=C/c2cc(C(C)(C)C)c(O)c(C(C)(C)C)c2)cc(OC)c1 | 84 | > 100 | 
3 | COc1cc(OC)cc(-c2ccc3cc(OC)ccc3c2)c1 | 76 | 91 | 
4 | COc1cc(OC)cc(-c2ccccc2-c2ccc(O)cc2)c1 | 5 | 10 | 
5 | COc1cc(OC)cc(-c2ccc(-c3ccc(O)cc3)cc2)c1 | 2.5 | 30 | 
6 | COc1ccc(-c2cccc(-c3cc(OC)cc(OC)c3)c2)cc1 | 50 | > 100 | 
7 | COc1cc(/C=C/c2cccc(OC)c2O)cc(OC)c1 | 3.5 | 15 | Activity (HL-60 [3]): Active
8 | COc1cc(/C=C/c2ccccc2O)cc(OC)c1 | 9 | 35 | 
9 | COc1ccc(/C=C/c2cc(OC)cc(OC)c2)cc1 [TRISMETHOXYRESVERATROL] | 2.5 | 4 | Activity (HL-60 [4]): Active
10 | Oc1ccc(-c2ccc(-c3cc(O)cc(O)c3)cc2)cc1 | 7 | 25 | Activity (HL-60 [5]): 62%; Activity (HL-60 [6]): 60%; Activity (HL-60 [7]): Active; Activity (HL-60 [8]): Active; Activity (HL-60 [9]): 58%
11 | COc1cc(OC)cc(-c2ccc3cc(O)ccc3c2)c1 | 10 | 19 | 
12 | Oc1ccc(/C=C/c2cc(O)cc(O)c2)cc1 [RESVERATROL] |  |  | Activity (HL-60 [5]): 24%; Activity (HL-60 [6]): 22%; Activity (HL-60 [9]): 23%
13 | Oc1ccc(-c2cccc(-c3cc(O)cc(O)c3)c2)cc1 | 27 | 63 | 
14 | COc1cc(/C=C/c2cc(OC)c(O)c(OC)c2)cc(OC)c1 | 20 | 79 | 
15 | COc1cc(/C=C/c2cc(Cl)ccc2O)cc(OC)c1 | 14 | 29 | 
16 | CCOc1cc(/C=C/c2cc(OC)cc(OC)c2)ccc1O | 11 | 18 | 
17 | COc1cc(OC)cc(-c2cccc(-c3ccc(O)cc3)c2)c1 | 4.8 | 23 | 
18 | Oc1ccc(-c2ccccc2-c2cc(O)cc(O)c2)cc1 | 3.5 | 9 | Activity (HL-60 [10]): Active
19 | COc1cc(/C=C/c2cccc(O)c2)cc(OC)c1 | 23 | 58 | 
20 | COc1ccc(-c2ccccc2-c2cc(OC)cc(OC)c2)cc1 | 7 | 15 | 
21 | COc1cc(/C=C/c2ccc(O)cc2)cc(OC)c1 [PTEROSTILBENE] |  | 75 | 
22 | COc1ccc(-c2ccc(-c3cc(OC)cc(OC)c3)cc2)cc1 | 75 | > 100 | 
